Measurements: BindingDB's records for doi:10.1021/jm00151a016 (1986)
Positions of bridges follow the written chain, without caps; N, C: chain ends. Non-standard residues stand in square brackets, D forms with d. Residues, ends and D or L forms follow the SMILES beside them. NMeA = CN[C@@H](C)C(=O)O; Sar = CNCC(=O)O

Assays:
[1] = target: Vasopressin V2 receptor (Bos taurus, UniProt P48044); experiment: ChEBML_214690
From the text: Binding affinity against plasma membrane from bovine kidney inner medulla using [3H]AVP as a radioligand

[2] = target: Vasopressin V1a/V1b receptor (Rattus norvegicus, UniProt P30560+P48974); experiment: Binding affinity against plasma membrane from rat liver using [3H]-AVP as a radioligand
Vasopressin V1a/V1b receptor, sequence (P30560 whole entry): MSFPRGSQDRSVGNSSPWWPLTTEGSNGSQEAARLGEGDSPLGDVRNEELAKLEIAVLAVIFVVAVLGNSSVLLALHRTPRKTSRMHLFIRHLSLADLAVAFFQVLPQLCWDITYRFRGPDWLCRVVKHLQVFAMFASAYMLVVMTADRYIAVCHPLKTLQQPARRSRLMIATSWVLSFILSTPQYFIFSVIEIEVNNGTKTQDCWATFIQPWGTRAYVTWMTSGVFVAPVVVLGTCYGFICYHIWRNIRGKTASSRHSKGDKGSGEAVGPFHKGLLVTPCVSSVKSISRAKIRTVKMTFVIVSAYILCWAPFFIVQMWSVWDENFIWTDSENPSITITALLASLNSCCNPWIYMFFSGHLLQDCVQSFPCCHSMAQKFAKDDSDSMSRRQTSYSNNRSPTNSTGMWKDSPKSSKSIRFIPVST
Vasopressin V1a/V1b receptor, sequence (P48974 whole entry): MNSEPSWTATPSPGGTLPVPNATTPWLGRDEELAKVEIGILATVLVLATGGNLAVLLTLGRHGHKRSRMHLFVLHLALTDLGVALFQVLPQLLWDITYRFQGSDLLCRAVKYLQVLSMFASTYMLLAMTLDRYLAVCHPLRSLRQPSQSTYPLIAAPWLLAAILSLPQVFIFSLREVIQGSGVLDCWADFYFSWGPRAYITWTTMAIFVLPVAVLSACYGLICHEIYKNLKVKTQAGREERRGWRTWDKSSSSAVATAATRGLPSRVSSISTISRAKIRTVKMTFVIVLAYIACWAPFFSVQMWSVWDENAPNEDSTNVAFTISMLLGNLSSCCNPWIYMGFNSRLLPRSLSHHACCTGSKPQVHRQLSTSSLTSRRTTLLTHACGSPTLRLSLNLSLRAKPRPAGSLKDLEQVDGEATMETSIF
Outline: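 Competition binding with [3H]AVP to plasma membranes, 30 min incubation; for rat liver membranes the standard medium included bacitracin (1 mg/mL). Apparent KD and slope factor b from weighted nonlinear least-squares fit of displacement curves to logistic curves; [3H]AVP parameters from direct binding. Mean ±SE of two experiments.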

Vasopressin V2 receptor, sequence (P48044 whole entry): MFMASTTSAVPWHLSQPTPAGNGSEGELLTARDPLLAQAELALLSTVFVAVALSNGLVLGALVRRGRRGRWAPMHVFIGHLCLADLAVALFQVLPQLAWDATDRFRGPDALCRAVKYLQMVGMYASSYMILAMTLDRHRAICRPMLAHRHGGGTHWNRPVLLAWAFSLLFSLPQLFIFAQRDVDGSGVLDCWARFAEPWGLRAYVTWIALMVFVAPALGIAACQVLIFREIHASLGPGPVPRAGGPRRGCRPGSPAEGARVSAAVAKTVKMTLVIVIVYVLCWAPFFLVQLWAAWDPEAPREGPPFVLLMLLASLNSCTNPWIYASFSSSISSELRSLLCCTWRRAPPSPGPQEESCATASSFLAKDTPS

Kd [1] [nM]	Kd [2] [nM]	Structure (SMILES)
9.4		CC(C)[C@H]1NC(=O)[C@H](Cc2ccccc2)NC(=O)[C@@H](Cc2ccc(O)cc2)NC(=O)CCSSC[C@@H](C(=O)N(C)[C@@H](C)C(=O)N[C@@H](CCCN=C(N)N)C(=O)NCC(N)=O)NC(=O)[C@H](CC(N)=O)NC1=O
	110	C[C@@H](C(=O)N[C@@H](CCCN=C(N)N)C(=O)NCC(N)=O)N(C)C(=O)[C@@H]1CSSC[C@H](N)C(=O)N[C@@H](Cc2ccccc2)C(=O)N[C@@H](Cc2ccccc2)C(=O)N[C@@H](CCC(N)=O)C(=O)N[C@@H](CC(N)=O)C(=O)N1 (H-CFFQNC[NMeA]RG-NH2; disulfide 1-6)
9.4	110	CC(C)[C@@H]1NC(=O)[C@H](Cc2ccccc2)NC(=O)[C@H](Cc2ccc(O)cc2)NC(=O)[C@@H](N)CSSC[C@@H](C(=O)N(C)CC(=O)N[C@@H](CCCNC(=N)N)C(=O)NCC(N)=O)NC(=O)[C@H](CC(N)=O)NC1=O (H-CYFVNC[Sar]RG-NH2; disulfide 1-6)
